Assay results published in the array DNA melting data of Ke et al. (doi:10.1101/2024.01.08.574731).

Legend:
[1] = folding enthalpy; higher = less favourable; fluorescence melt of hairpins on a sequencing array, two-state fit; conditions: sodium 0.088 M
How it was run: (§1)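 In 50 mM Na-HEPES pH 8.0 containing 25 mM NaCl, hairpins from the library on a sequenced MiSeq flow cell were imaged for Cy3 fluorescence at 2.5 °C steps up to 60 °C, with Cy3 and quencher oligos annealed. After normalisation to pre-quench Cy3 and to control constructs, two-state fits with bootstrapping gave melting temperature and folding enthalpy. Four replicates were combined by inverse-variance weighting, and fitted temperatures were shifted up by 9.35 °C to match UV melts.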

[2] = melting temperature; fluorescence melt of hairpins on a sequencing array, two-state fit, raised by 9.35 °C to match UV melts; conditions: sodium 0.088 M
How it was run: as §1

Sequence | folding enthalpy [1] | Tm [2]
GATCACCCTTGTGATC ((((((....)))))) | -43.7 kcal/mol | 54.9 °C
TAAGGGAAACCTTA (((((....))))) | -10.6 kcal/mol | 29.1 °C
GTGCATCGAAAGATCAC (((.(((....)))))) | -24.2 kcal/mol | 46.8 °C
GATCGAAGGTTCGATC ((((((....)))))) | -31.2 kcal/mol | 52.1 °C
GCACGCGAAAGCGATTGC ((((((....)))..))) | -14.2 kcal/mol | 45.9 °C
GATCGGCGAACCGATC ((((((....)))))) | -38.2 kcal/mol | 56.2 °C
GCCCTCGAAAGAGAGGGC ((((((....)))..))) | -33 kcal/mol | 59.9 °C
GATCCATCTTGGATC ((((((...)))))) | -35.2 kcal/mol | 51.6 °C
CGAGCGGAAACGCATCG ((((((....))).))) | -20.9 kcal/mol | 48.5 °C
GATCCGGTACCGGATC ((((((....)))))) | -43.4 kcal/mol | 64.5 °C
GCGACCCCTCGC ((((....)))) | -23.4 kcal/mol | 50.1 °C
GCGCACGGAAACATGCGC (((((.(....).))))) | -37.5 kcal/mol | 59 °C
GTCATTCGAAAGAAAGAC (((.(((....))).))) | -30.6 kcal/mol | 38.4 °C
GAATGCGAAAGCACTTTC ((((((....)))..))) | -10.4 kcal/mol | 28.9 °C
GCCCCGCGAAAGCAGCGC ((.(.((....)).).)) | -14.2 kcal/mol | 39.7 °C
GATCAGCTAGCTGATC ((((((....)))))) | -48 kcal/mol | 62.1 °C
GCTTCGCGAAAGCTACGC ((.(.((....)).).)) | -12.6 kcal/mol | 42.9 °C
GAGCCCGAAAGGGACTC ((((((....))).))) | -22.9 kcal/mol | 54.8 °C
GCGGGGTCCGC ((((...)))) | -28.7 kcal/mol | 55.5 °C
GCACAGCGAAAGCTCCGC ((..(((....)))..)) | -9.89 kcal/mol | 28.1 °C
GCAAGAGAAATCTTGC ((((((....)))))) | -38.3 kcal/mol | 52.8 °C
GAAGAACCGAAAGGTTTC (((..(((....)))))) | -11.5 kcal/mol | 33 °C
GCAGGGCGAAAGCCTAGC ((..(((....)))..)) | -18.9 kcal/mol | 55.2 °C
GGCTAAACGAAAGTTGCC (((..(((....)))))) | -22.5 kcal/mol | 47.6 °C

Sequence | folding enthalpy [1] | Tm [2]
GCGTTAGACGC ((((...)))) | -18.1 kcal/mol | 51.3 °C
GCGTTAGTACGC ((((....)))) | -19.8 kcal/mol | 51.1 °C
GCGGCTGCGAAAGCACGC (((..(((....)))))) | -16.6 kcal/mol | 57.9 °C
GATCCTCAAAAGGATC ((((((....)))))) | -32.5 kcal/mol | 51.3 °C
GCGAAGCGAAAGCTGTGC ((..(((....)))..)) | -8.75 kcal/mol | 46.5 °C
GCTGACACGAAAGTGAGC (((..(((....)))))) | -18.3 kcal/mol | 40.3 °C
AAAACGAAAGTTTT (((((....))))) | -14.8 kcal/mol | 47.3 °C
GCGGGTCCCGC ((((...)))) | -28.1 kcal/mol | 56.4 °C
GATTTGCGAAAGCAGATC (((.(((....))).))) | -32 kcal/mol | 50 °C
GGGACAGAAATGTCCC ((((((....)))))) | -29.3 kcal/mol | 64.1 °C
GGTCGACGAAAGTCCACC (((.(((....))).))) | -25.6 kcal/mol | 43.9 °C
GTGTTACCGAAAGGTCAC (((..(((....)))))) | -23.6 kcal/mol | 43.6 °C
GTATACACGAAAGTGTAC (((..(((....)))))) | -9.78 kcal/mol | 31.1 °C
GCCCAAGGAAACTCGGGC ((((.((....)).)))) | -26.9 kcal/mol | 48.8 °C
GTTAGCGGAAACGCCAAC (((.(((....))).))) | -17.3 kcal/mol | 37.4 °C
GATCAGTGACTGATC ((((((...)))))) | -26.2 kcal/mol | 48.7 °C
GCTTAGCGAAAGCGAGGC ((.(.((....)).).)) | -15.4 kcal/mol | 51.8 °C
GCAGCAGGAAACTGCCGC ((.((((....)))).)) | -27.8 kcal/mol | 50.5 °C
GCTCGTGGAAACACGGGC ((.((((....)))).)) | -37.1 kcal/mol | 62.2 °C
GGTCCAGGAAACTGGATC (.(((((....))))).) | -32.1 kcal/mol | 49.7 °C
GGTTTGGGAAACCAAGCC ((.((((....)))).)) | -33.5 kcal/mol | 49.9 °C
GCAATCGGAAACGACTGC (((.(((....))).))) | -28.9 kcal/mol | 45.1 °C
GCAGAGCGAAAGCACGGC ((.(.((....)).).)) | -20.9 kcal/mol | 55.1 °C
GTCACCGAAAGGTAGAC ((((((....))).))) | -18.9 kcal/mol | 51 °C

Sequence | folding enthalpy [1] | Tm [2]
GAAGACGAAAGTCCTTTC ((((((....)))..))) | -11.6 kcal/mol | 29.6 °C
TGTAGGAAACTACA (((((....))))) | -16.9 kcal/mol | 36.9 °C
GATCAATCACTTGATC ((((((....)))))) | -29.9 kcal/mol | 43.2 °C
GGTAGCGGAAACACTACC (((((.(....).))))) | -30.9 kcal/mol | 44.8 °C
GGCCCCGAAAGGGCTGCC ((((((....)))..))) | -15.1 kcal/mol | 68.2 °C
GGAAGCGGAAACGCTTTC (.(((((....))))).) | -21.2 kcal/mol | 53.7 °C
GGATACGAAAGTAAATCC ((((((....)))..))) | -19.4 kcal/mol | 35.8 °C
GCGAAGCGAAAGCATCGC ((((.((....)).)))) | -17.4 kcal/mol | 61.1 °C
GTCGAAGGAAACCTCGAC (((((.(....).))))) | -31.8 kcal/mol | 48 °C
GATCATCATGATGATC ((((((....)))))) | -38 kcal/mol | 53.8 °C
GTACCCGAAAGGGAATAC ((((((....)))..))) | -12.4 kcal/mol | 29.7 °C
GCGATCCGAAAGGACGC (((.(((....)))))) | -37.7 kcal/mol | 61.3 °C
GCTTGGCGAAAGCTACGC ((.(.((....)).).)) | -14.8 kcal/mol | 43.3 °C
GCGTTTCGAAAGAACCGC (((.(((....))).))) | -39.8 kcal/mol | 52.4 °C
GCATCGCGAAAGCCCTGC (((..((....))..))) | -7.86 kcal/mol | 33 °C
CGCGTGCGGAAACGCGCG (((..(((....)))))) | -12.4 kcal/mol | 66.1 °C
GTTAGTGGAAACGCTAAC (((((.(....).))))) | -31.8 kcal/mol | 45.3 °C
GGTAGCACGAAAGTGACC (((..(((....)))))) | -13.9 kcal/mol | 32.2 °C
GCTAGGCGAAAGCCCTGC ((..(((....)))..)) | -12.3 kcal/mol | 39.8 °C
GTTACTGAAAAGTAAC ((((((....)))))) | -33.8 kcal/mol | 49.4 °C
GCATCCGAAAGGACGTGC ((((((....)))..))) | -19.4 kcal/mol | 38.3 °C
GTATATACGAAAGTATAC (((..(((....)))))) | -16.1 kcal/mol | 29.6 °C
GAACATGGAAACACGTTC ((((.((....)).)))) | -27.5 kcal/mol | 33 °C
GATCGCTGACGCGATC ((((((....)))))) | -36.5 kcal/mol | 66.7 °C

Sequence | folding enthalpy [1] | Tm [2]
CGTGCGGAAACGCAACG ((((((....))).))) | -27.5 kcal/mol | 53.9 °C
GATCAACGCCTTGATC ((((((....)))))) | -26 kcal/mol | 46.1 °C
GATCATGTGATGATC ((((((...)))))) | -31.4 kcal/mol | 47.2 °C
GCGCCTACGAAAGTACGC (((..(((....)))))) | -27.8 kcal/mol | 42 °C
GAGTGCGAAAGCACCTC ((((((....))).))) | -10.3 kcal/mol | 54.8 °C
GCACGGCGAAAGCGATGC (((..((....))..))) | -18.2 kcal/mol | 47.2 °C
GCTATAGAAATATAGC ((((((....)))))) | -32.9 kcal/mol | 42.8 °C
GACTGGCGAAAGCCCGTC (((.(((....))).))) | -18.9 kcal/mol | 49.1 °C
GTCTGCCGAAAGGCGAC (((.(((....)))))) | -18.1 kcal/mol | 54.9 °C
GATCTTTGTGAAGATC ((((((....)))))) | -41.7 kcal/mol | 47.7 °C
GGACTTCGAAAGAATTCC (((.(((....))).))) | -31.9 kcal/mol | 36.8 °C
GTTCGCGAAAGCGGCAAC ((((((....)))..))) | -10.2 kcal/mol | 26.8 °C
GATGACGGAAACGTTATC (((.(((....))).))) | -29.6 kcal/mol | 46.2 °C
GATCGGTAATCCGATC ((((((....)))))) | -40.8 kcal/mol | 57.3 °C
GTAGTCGAAAGACGTAC ((((((....))).))) | -19.1 kcal/mol | 47.6 °C
GCCGGGCGAAAGCCGTGC ((..(((....)))..)) | -13.7 kcal/mol | 50.2 °C
GCTACTCGAAAGAGAAGC (((.(((....))).))) | -28.6 kcal/mol | 50.4 °C
GCACAGCGAAAGCTAGGC ((..(((....)))..)) | -15.4 kcal/mol | 45.2 °C
GCTGAGCGAAAGCTACGC ((..(((....)))..)) | -16.3 kcal/mol | 44.4 °C
GTGAATGAAAATTCAC ((((((....)))))) | -29.8 kcal/mol | 52.3 °C
GATAACCGAAAGGTAATC (((.(((....))).))) | -21.2 kcal/mol | 40.2 °C
